The values below come from PubChem BioAssay AID2805 (Sanford-Burnham Center for Chemical Genomics, 2010).

Screen size: about 330,000 compounds; about 780 (0.24%) were called active. The list comes from a sample in which actives are over-represented; it also holds similar structures and randomly drawn compounds. Unmarked numbers belong to inactive results.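 The calls were made as follows: active = activation factor of at least 2 at 20 µM; inactive = the rest.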

This test relates to intestinal alkaline phosphatase [Mus musculus]. As to the kind of experiment: activators of mouse IAP, primary screen, biochemical, luminescence, uHTS (AID 2805). The settings on record: muIAP, CDP-Star luminescence, 30 min; at 10 µM; active compounds read high; 1 = vehicle-only enzyme signal, 0 = enzyme-free wells. A digest of the protocol: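 Assay system: mouse IAP enzyme; reagent: chemiluminescent substrate CDP-Star; dosing: test compounds delivered from DMSO solution; schedule: 30 min at room temperature; measured by: luminescence from enzymatic CDP-Star hydrolysis; controls: DMSO-only wells and no-enzyme negative control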
Take `CN(Cc1ccccc1)C(=O)COC(=O)/C=C/c1ccc2c(c1)OCO2`: the activation factor was 0.965. The value for `COc1cc(CN2CCN(Cc3ccc(C)cc3)CC2)c([N+](=O)[O-])cc1OC` was 0.893. The value for `Cc1cc(C)c(S(=O)(=O)c2ccccc2)c(OC(=O)c2c(F)cccc2Cl)n1` was 0.919; that for `CC[C@]12c3[nH]c4ccc(Cl)cc4c3CCN1C(=O)[C@@H](CC(=O)NCCCOC)C[C@@H]2C(=O)N1CCN(C(=O)C2CC2)CC1` was 0.995. The value for `CCn1cc(CN2CCC(C(=O)Nc3cccc(-c4cccc(Cl)c4)c3)CC2)c(C)n1` was 3.39 (active); that for `O=C(NC1CCCC1)C1CCN(C(=O)Nc2cccc(Cl)c2)CC1` was 1.03. `O=CN1CCN(C(=O)c2ccc3c(c2)OCO3)CC1`: the activation factor was 1.06. The value for `O=C(Nc1ccc(C(=O)N2CCOCC2)cc1)Nc1cccc(C(F)(F)F)c1` was 1.56; that for `C=CCCC(=O)Nc1nc(C)c(-c2csc(Nc3ccc(Cl)cc3)n2)s1` was 0.878. Consider `COCCn1c(C)cc(C(=O)CN2c3cccc4cccc(c34)S2(=O)=O)c1C`, for which the activation factor is 1.06. The value for `C#CCOCCOCCOCCNc1nc(N2CCN(C(=O)[C@H](CCCN=C(N)N)n3cc(C(N)[C@@H](C)CC)nn3)CC2)nc(N2CCN(C(=O)[C@H](CO)n3cc([C@@H](N)C(C)C)nn3)CC2)n1` (stereo partly drawn) was 0.988; that for `CCc1cccc(CC)c1NC(=S)NCc1ccc2[nH]c(C)cc2c1` was 1.06; that for `Cc1c(Cl)cccc1NC(=S)NCc1ccc2c(c1)OCO2` was 1.41. As for `O=C(CN1CCC(NC(=O)Nc2ccccc2)CC1)Nc1cccc([N+](=O)[O-])c1`, the figure is 1.02; as for `C[C@H](CO)N1C[C@H](C)[C@@H](CN(C)C(=O)Nc2ccc3c(c2)OCO3)Oc2c(cccc2N(C)C)C1=O`, 0.974. As for `O=C1C2CCCN2C(=O)N1CCCCN1CCN(c2cccc(C(F)(F)F)c2)CC1` (stereo not drawn), the figure is 0.942.

Consider `CCOc1ccc(C(CCc2ccccc2)NC(=O)c2ccc(OC)c(OC)c2)cc1OCC` (stereo not drawn), for which the activation factor was 2.15 (active).

As to `COc1ccc(CN2CCC(n3nccc3NC(=O)CCCc3ccccc3)CC2)cc1C`, the activation factor is 2.47 (active).

As to `O=C(NCCN1CCOCC1)Nc1cccc(Cl)c1`, the activation factor was 0.941. As to `CC(=O)N1CCC(N(C(=O)Nc2ccc(Cl)cc2)C(C)C)CC1`, the activation factor was 1.1. With `O=C(Nc1ccccc1)Nc1nnc(COc2ccccc2F)s1`, the activation factor was 0.892. As for `O=C(CNC(=O)c1ccccc1Br)NNC(=O)c1cccs1`, the figure is 0.934; as for `Nc1nnc(SCC(=O)NC2CCCc3ccccc32)s1` (stereo not drawn), 1.

Regarding `COc1cc(NC(=O)C2=CC(c3ccc(C)cc3)=NS(=O)(=O)N2C)cc(OC)c1OC`, the activation factor was 0.84.

As for `CC(C)S(=O)(=O)c1csc(NC(=O)Nc2ccc(Cl)cc2)c1Cl`, the activation factor was 2.9 (active). `CCC(=O)N1c2ccccc2NC2=C(C(=O)CCC2)C1c1ccco1` (stereo not drawn): the activation factor is 1.01. For the molecule `O=S(=O)(NCCCc1ccccc1)c1ccc(Br)cc1`, the activation factor was 1.03.

In the case of `Cc1cccc(NC(=S)NCCN(C2CCCCC2)C2CCCC2)c1`, the activation factor was 2.13 (active). In the case of `COc1ccc(S(=O)(=O)NCC(=O)NC2CC2)cc1OC`, the activation factor was 0.966.

As to `C[C@@H](O)c1nc2ccccc2n1N`, the activation factor was 0.944.

Turning to `O=c1[nH]c(CN2CCOCC2)nc2scc(-c3ccccc3)c12`, the activation factor is 1.04.

On to `COc1cc(NC(=S)NCc2ccc(S(N)(=O)=O)cc2)cc(OC)c1`, for which the activation factor was 1.06.

On to `CCc1cc2c(=O)n(-c3ccccc3)c(SCC(=O)O)nc2s1`, for which the activation factor is 1.03.

For the molecule `Cc1cccc(C)c1NC(=O)C1(N(C(=O)c2ccccn2)c2ccc(O)cc2)CCCCC1`, the activation factor was 1.01.

Turning to `C#CCOCCOCCOCCNc1nc(N2CCN(C(=O)CCCCCCCCCCNC(=O)Cn3cc(CCCCCN)nn3)CC2)nc(N2CCN(C(=O)CCCCCCCCCCNC(=O)[C@H](CO)n3cc(CCCSC)nn3)CC2)n1`, the activation factor was 2.45 (active). The value for `CN(Cc1ccc(F)cc1)C(=O)COc1ccc2ccccc2c1` was 1; that for `S=C(Nc1ccc(Br)cc1)NC1CCN(Cc2ccccc2)CC1` was 1.46. The value for `CCOc1ccc(C(CC(=O)O)NC(=O)C23CC4CC(CC(C4)C2)C3)cc1OC` (stereo not drawn) was 1.06.
